In PubChem BioAssay AID617 (SRMLSC, 2007) one finds IC50 data, which are given here for 99 molecules.

Where only a bound is given, the exact number is not on record here.

The subject of the assay is E. coli BW25113 ΔtolC growth inhibition, OD615. In words: E. coli ΔtolC antibacterial growth inhibition – strain BW25113 ΔtolC::kan, dose response (AID 617). A digest of the protocol: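 System – E. coli BW25113 ΔtolC::kan bacteria · Input – inoculum from 1:1000-diluted 1.5 h subculture · Buffer or medium – LB plus kanamycin · Compound – serial dilution series of compound · Timing – bacterial growth with compound for 20 h, 37 °C · Measured by – OD615 · Read-out basis – growth-inhibition IC50 from four-parameter logistic curve, bounds set to 0% and 100% · Benchmarks – chloramphenicol 30 µM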
For the molecule `Cc1cc(C)c(O)c(-c2cc(C(=O)Nc3ccc(S(=O)(=O)N4CCOCC4)cc3)[nH]n2)c1`, the IC50 is 6.03 µM. Under `CCCc1nc(SCC(=O)N2CCCc3ccccc32)c2c(=O)n(C)c(=O)n(C)c2n1` stands 11.6 µM; under `COc1ccc(-c2[nH]ncc2-c2ccc(Cl)cc2)c(O)c1`, 4.52 µM; under `CN(C)c1nc(SCCOC(=O)Nc2ccccc2)nc(N(C)C)n1`, 12 µM. Under `Cc1cc(Cl)cc(C)c1OCCCCn1ccnc1` stands 15 µM. Next, `CC1Cc2ccccc2N1C(=O)Cn1c(=O)oc2cc(S(=O)(=O)NC3CCCC3)ccc21` (centres undefined): 4.39 µM. `O=C(c1ccc(Cl)c(Cl)c1)N(Cc1ccco1)c1ccc(O)cc1`: the IC50 was 3.7 µM. Under `Cc1nn(Cc2ccc(Cl)cc2)c(C)c1NC(=O)c1noc2c1CCCCC2` stands 13.4 µM. Under `Cc1cc(Nc2ccccc2)nc(-c2ccccc2O)n1` stands 15.4 µM; under `Cc1nn(-c2nc3ccccc3[nH]2)c(N)c1-c1ccccc1`, 59.4 µM. Under `COCCn1nnnc1C(C(C)C)N(Cc1ccccc1)Cc1cc2cc(OC)ccc2[nH]c1=O` (centres undefined) stands 11 µM; under `COCCCN1C(=O)c2[nH]nc(-c3ccccc3O)c2C1c1ccc(Cl)cc1` (centres undefined), 5.96 µM; under `Cc1cccc(C(C)(C)C)c1OCCn1ccnc1`, 11.8 µM. Turning to `COC(=O)c1ccc(C2c3c(n[nH]c3C)C(=O)N2c2ccc(C)cc2)cc1` (centres undefined), the IC50 is 4.38 µM. Next, `COc1ccc(OC)c(S(=O)(=O)N2CCN(c3c(C)cccc3C)CC2)c1`: 15.6 µM; `CCOC(=O)c1ccccc1NC(=O)c1c(F)c(F)c(F)c(F)c1F`: 23 µM. Next, `CC1Oc2ccccc2N(Cc2ccccc2Cl)C1=O` (centres undefined): 27.9 µM.

With `CN(c1ccccc1)S(=O)(=O)c1ccc(C(=O)Nc2nnc(-c3ccc(F)cc3)o2)cc1`, the IC50 is 0.21 µM. Under `O=C(Nc1nnc(-c2cccs2)o1)c1cccc(Oc2ccccc2)c1` stands 0.17 µM. Under `Cc1sc2nc(CN(Cc3cccs3)C(=O)NC3CCCCC3)[nH]c(=O)c2c1C` stands 6.91 µM. For the molecule `Cc1ccccc1-c1nnc(SCc2ccccc2F)o1`, the IC50 is 25.8 µM. Under `Cc1ccc(C(C)C)c(Oc2nnnn2-c2ccccc2)c1` stands 14.7 µM; under `NC1C2CN(c3nc4c(cc3F)c(=O)c(C(=O)O)cn4-c3ccc(F)cc3F)CC12` (centres undefined), under 0.2 µM; under `C=CCn1c(SCC(O)Cn2c3ccccc3c3ccccc32)nnc1-c1ccco1` (centres undefined), 21.6 µM.

On to `c1ccc(CSc2nnc(-c3cccs3)n2Cc2ccco2)cc1`, for which the IC50 is 13.2 µM.

With `Cc1cc(=O)[nH]c(SCC(=O)Nc2nc(-c3ccccc3)cs2)n1`, the IC50 was 4.48 µM. Under `CCCCC(=O)Nc1cccc(-c2nnc(-c3ccccc3)o2)c1` stands 16.9 µM. Under `COc1ccc(-c2nc(-c3cccs3)c(-c3cccs3)[nH]2)cc1O` stands 6.09 µM; under `CC1=CC(C)(C)N2C(=O)C3(C(C#N)=C(N)Oc4cc(O)ccc43)c3cccc1c32` (centres undefined), 4.14 µM.

Regarding `CCc1ccccc1N(CC)C(=O)CCc1nc(-c2ccc(C)cc2)no1`, the IC50 is 11.2 µM. Under `O=C(COn1nnc2ccc(C(F)(F)F)cc21)Nc1nnc(-c2ccccc2)o1` stands 0.64 µM.

On to `N#CC1=C(SCC(=O)c2cc3ccccc3oc2=O)NC(=O)C(C#N)C12CCCC2` (centres undefined), for which the IC50 is 12.7 µM. Regarding `CCCC(=O)c1ccc(N2CCCCCC2)c(F)c1`, the IC50 was 95.6 µM. Next, `Brc1cc(Br)c2ncnc(N3CCCCC3)c2c1`: 34.6 µM. Under `CCOC(=O)C1=C(C)NC(SCC(=O)Nc2cc(C)on2)=C(C#N)C1c1cccs1` (centres undefined) stands 11 µM. Next, `CCCCn1c(N2CCC(Cc3ccccc3)CC2)nc2c1c(=O)[nH]c(=O)n2C`: 5.96 µM; `COc1ccc(CNC(=O)c2cc(-c3ccccc3OC)on2)cc1`: 56 µM; `C=CCNc1ncnc2c1[nH]c1ccc(C)cc12`: 2.38 µM. Regarding `Cc1cc(=O)[nH]c(-n2nc(C)cc2C)n1`, the IC50 was 6.56 µM. Next, `CC(Nc1ccc(Br)cn1)c1cc(Cl)ccc1O` (centres undefined): 5.61 µM. Next, `Cc1cc(OCCCC(=O)N2CCCCC2)cc(C)c1Cl`: 28.2 µM.

As to `O=C1c2ccccc2C(O)(Cc2ccccc2)N1C1CCCCC1` (centres undefined), the IC50 is 11.5 µM.

With `COc1ccc(NC(=O)c2ccc(Cl)c(S(=O)(=O)N3CCc4ccccc4C3)c2)cn1`, the IC50 is 8.1 µM. Consider `Cn1c(C(=O)N2CCc3ccccc3C2)cc2oc3ccccc3c21`, for which the IC50 is 7.81 µM.

`O=C(Nc1nc(-c2ccccn2)cs1)c1ccc(Cl)s1`: the IC50 was 0.13 µM. Under `Nc1nc(CN2CCN(c3cccc(Cl)c3)CC2)nc(N2CCCc3ccccc32)n1` stands 4.27 µM; under `O=C(C1CC1)N1CCc2cc(S(=O)(=O)NCCC3=CCCCC3)ccc21`, 17.7 µM; under `COc1ccc(-n2c(C)nc3c(cnn3-c3ccc(Cl)cc3)c2=O)cc1`, 20.9 µM. Next, `Cc1noc(C)c1COC(=O)c1cc(C)n(-c2ccccc2)c1C`: 11.5 µM. Next, `Cc1cccc(N2CCN(C(=O)C34CC5CC(CC(C5)C3)C4)CC2)c1C`: 19.6 µM; `CCn1c(SCC(=O)OC2CCCCC2)nc2ccccc2c1=O`: 11.8 µM. Regarding `CCOC(=O)Cc1c(C)nc2c(-c3cccc(Br)c3)c[nH]n2c1=O`, the IC50 was 0.17 µM. In the case of `CCC(Oc1ccccc1)C(=O)Nc1nnc(C(F)(F)F)s1` (centres undefined), the IC50 is 9.18 µM. Under `CCOC(=O)c1cnn(-c2nc3sc4c(c3c(=O)[nH]2)CCCC4)c1N` stands 0.28 µM; under `CCOC(=O)Cc1ccc(NS(=O)(=O)c2ccc(SC)cc2)cc1`, 14.7 µM. Regarding `CC(C)c1ccc(-c2noc(C3CCCN(C(=O)c4ccc(F)cc4F)C3)n2)cc1` (centres undefined), the IC50 was 17.9 µM.

Consider `COc1ccc(/C(O)=C2\C(=O)C(=O)N(CC3CCCO3)C2c2cc(OC)ccc2OC)cc1` (centres undefined), for which the IC50 was 11.8 µM. Next, `Cc1cc(C)nc(-n2nc(C)cc2Nc2ccccc2)n1`: 2.65 µM; `CCNc1nc(NC(C)C)nc(N(C#N)CCOc2ccc(Cl)cc2Cl)n1`: 6.64 µM. Under `FC(F)(F)c1cccc(N2CCN(c3nnnn3-c3ccccc3)CC2)c1` stands 20.8 µM; under `COC(=O)c1c(NC(=O)c2ccc(C)o2)sc2c1CCCCC2`, 28.4 µM; under `O=S(=O)(c1ccccc1)N1CCN(Cc2ccccc2C(F)(F)F)CC1`, 16.8 µM. Next, `O=C(CN1CCN(S(=O)(=O)c2ccc(F)cc2)CC1)Nc1ccc(Cl)c(C(F)(F)F)c1`: 9.07 µM; `COc1ccc(Nc2nc(N3CCCC3)c3ccccc3n2)cc1`: 18.3 µM; `CCN1C(=O)CSC1=NC1C2CC3CC(C2)CC1C3` (centres undefined): 33.5 µM.

Regarding `CSc1nc(N2CCOCC2)c2c3c(sc2n1)CCCC3`, the IC50 is 11.9 µM. Under `O=C(CNCCC1=CCCCC1)Nc1ccccc1N1CCCCC1` stands 11.2 µM; under `Cc1cc(/C=C(/C#N)c2cccc(F)c2)c(C)n1-c1cccnc1`, 10.9 µM. For the molecule `COc1cccc(NC(=O)N2CCN(c3cccc(C)c3C)CC2)c1`, the concentration for half-maximal inhibition (IC50) is 13.4 µM. Next, `CN(C)c1ccc(-c2nn3c(-c4ccncc4)nnc3s2)cc1`: 13.6 µM. Under `Cc1ccc(NC(=O)N2CCC(c3nc4c(nnn4Cc4cccc(Cl)c4)c(=O)[nH]3)CC2)cc1` stands 13.5 µM; under `COc1ccc(-c2cnc(SCC(=O)Nc3ccc4c(c3)OCO4)n2Cc2ccco2)cc1`, 11.1 µM; under `CCOc1ccccc1N1CCN(C(=O)Nc2ccc(F)c(Cl)c2)CC1`, 10.2 µM.

Regarding `COc1ccc(C/C(O)=C(\C#N)c2nc3ccccc3s2)cc1`, the IC50 is 5.12 µM. Under `COc1ccccc1N1CCN(c2nc(C)nc3c2oc2ccccc23)CC1` stands 11.4 µM.

For the molecule `CNc1nc(Nc2ccc(C(C)=O)cc2)nc(OC(C(F)(F)F)C(F)(F)F)n1`, the IC50 was 20.1 µM. Under `O=C1c2ccccc2C(=O)N1CCC(c1ccc(F)cc1)c1ccco1` (centres undefined) stands 13.4 µM; under `Cc1c(C(=O)OCCOc2ccccc2)[nH]c2c1C(=O)CCC2`, 3.86 µM.

As for `COc1ccc(-c2noc(Cc3ccc(Cl)cc3)n2)cc1OC`, the IC50 was 75 µM. Consider `Cn1cc(SCC(=O)Nc2nc3ccccc3s2)c2ccccc21`, for which the IC50 was 9.23 µM.

In the case of `OC1(c2cccc(C(F)(F)F)c2)CCN(c2ncnc3c2[nH]c2ccc(F)cc23)CC1`, the IC50 was 1.58 µM. Next, `Cc1cc(N2CCCCC2)nc(SCc2ccc(C#N)cc2)n1`: 12.1 µM. Next, `COc1ccc(C(=O)Nn2cnc3scc(-c4cccs4)c3c2=O)c(O)c1`: 3.24 µM; `O=c1n(Cc2ccc(Cl)cc2)c2sc3c(c2c2ncnn12)CCCC3`: 7.35 µM; `COc1ccc2nc(NC(=O)C3CCCN(S(=O)(=O)c4cccs4)C3)sc2c1` (centres undefined): 26 µM.

As for `Cc1ccc2c3c1C1(C(=O)N3C(C)(C)CC2C)C(C#N)=C(N)Oc2cc(O)ccc21` (centres undefined), the IC50 is 2.96 µM.

Take `Nc1nncn1C(=O)CCCN1C(=O)c2ccccc2C1=O`: the IC50 was 12.7 µM. Under `COc1ccc2nc(NC(=O)CSc3nnnn3C3CCCCC3)sc2c1` stands 63.6 µM. With `CN(c1ccccc1)c1nc(N2CCCC2)nc(-n2ccnc2)n1`, the IC50 is 4.03 µM. Next, `c1ccc(CC2CCN(Cc3nc(-c4ccccc4)no3)CC2)cc1`: 13.4 µM; `Clc1ccc(Nc2nc(-c3cccs3)cs2)nc1`: 80.2 µM. For `C/C(CCc1oc2ccccc2c1-c1ccc(C)o1)=N/O`, the IC50 was 14.2 µM. Next, `CC(=O)Nc1cccc(NC(=O)CSc2ncc(-c3ccc(Cl)cc3)n2Cc2ccco2)c1`: 2.99 µM. Next, `CCc1cc(C(=O)Cc2ccc(F)cc2)c(O)cc1O`: 7.76 µM. Next, `CC(=O)c1c(C)n([O-])c2ccccc2[n+]1=O`: 3.89 µM; `CCCCCCn1c2c(c(=N)c3c1CCC3)CCC2`: 10.2 µM. As to `N#Cc1cn(CCOc2ccccc2F)c2ccccc12`, the half-maximal inhibitory concentration (IC50) is 16.1 µM.

As to `O=C(Nc1nnc(-c2ccc3c(c2)OCCO3)o1)c1ccc(Cc2ccccc2)cc1`, the IC50 is 3.26 µM. Next, `COc1ccccc1N1CCN(C(=O)c2cc(-c3ccc(C)cc3)on2)CC1`: 7.85 µM.
